PHOSPHO1 inh – inhibitors of human PHOSPHO1 phosphatase | recombinant PHOSPHO1, absorbance phosphatase assay | inhibition, % at 13.3 µM | Q8TCT1 | 290,000 tested, 1.1% active; in the data active = inhibition above about 60%
hERG rescue – shields human hERG channel from block by proarrhythmic agents | activation (rescue from dofetilide block), less the hit threshold, % at 10 µM | CHO-hERG, FluxOR thallium flux, dofetilide IC70 present | 310,000 tested, 0.51% active;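 active = activation above the mean of controls blocked by dofetilide plus 5 SD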;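 note: thallium influx through hERG after potassium depolarization seen as dye fluorescence rise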
Target sequence (Q12809 whole entry, looked up): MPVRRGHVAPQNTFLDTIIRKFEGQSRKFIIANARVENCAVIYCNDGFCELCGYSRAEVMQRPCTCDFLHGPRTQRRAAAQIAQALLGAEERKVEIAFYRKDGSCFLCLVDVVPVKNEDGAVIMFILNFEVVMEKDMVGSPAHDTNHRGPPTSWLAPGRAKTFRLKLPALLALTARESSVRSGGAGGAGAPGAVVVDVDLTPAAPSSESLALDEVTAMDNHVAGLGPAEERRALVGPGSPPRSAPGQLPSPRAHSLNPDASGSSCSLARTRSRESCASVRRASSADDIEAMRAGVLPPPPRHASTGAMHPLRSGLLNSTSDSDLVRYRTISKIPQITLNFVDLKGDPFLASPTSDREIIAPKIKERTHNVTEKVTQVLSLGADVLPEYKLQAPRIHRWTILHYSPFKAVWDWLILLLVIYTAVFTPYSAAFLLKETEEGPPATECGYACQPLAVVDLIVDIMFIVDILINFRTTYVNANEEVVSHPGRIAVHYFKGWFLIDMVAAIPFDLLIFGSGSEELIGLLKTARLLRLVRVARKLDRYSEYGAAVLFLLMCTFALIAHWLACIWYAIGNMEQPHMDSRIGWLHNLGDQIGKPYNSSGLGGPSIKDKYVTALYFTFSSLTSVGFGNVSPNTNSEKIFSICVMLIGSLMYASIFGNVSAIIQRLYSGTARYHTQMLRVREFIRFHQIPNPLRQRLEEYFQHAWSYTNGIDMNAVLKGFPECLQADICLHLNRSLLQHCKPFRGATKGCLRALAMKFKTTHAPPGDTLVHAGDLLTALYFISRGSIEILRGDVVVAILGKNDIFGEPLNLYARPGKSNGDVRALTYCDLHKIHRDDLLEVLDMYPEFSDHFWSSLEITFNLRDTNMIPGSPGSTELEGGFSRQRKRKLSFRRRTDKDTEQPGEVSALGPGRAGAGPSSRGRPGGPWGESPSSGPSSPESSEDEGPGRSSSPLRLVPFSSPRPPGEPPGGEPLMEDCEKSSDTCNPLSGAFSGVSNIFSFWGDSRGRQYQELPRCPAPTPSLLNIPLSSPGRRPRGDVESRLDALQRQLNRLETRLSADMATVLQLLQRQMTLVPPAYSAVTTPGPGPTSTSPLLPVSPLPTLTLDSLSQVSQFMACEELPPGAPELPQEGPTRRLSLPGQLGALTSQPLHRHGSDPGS
KCNK3 block – human KCNK3 channel inhibition, primary screen; O14649; CHO-KCNK3 thallium flux, FluxOR fluorescence; hits give low values; B-score at 10 µM; 340,000 tested, 0.84% active;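 active = B-score under library mean minus 4 SD, starting fluorescence ratio at most library mean plus 5 SD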;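 note: more negative B-score means stronger inhibition of thallium flux through KCNK3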
KCNQ1 act – potentiates or activates the human KCNQ1 potassium channel; CHO-K1 KCNQ1, thallium flux FluxOR fluorescence; hits give high values; AID 2648; B-score at 10 µM; 310,000 tested, 0.35% active;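 active = fluorescence ratio B-score, a plate-corrected score, at least three library SD, with initial intensity B-score within 5 SD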
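Assay system: stable KCNQ1 CHO-K1 line; medium: assay buffer, equal DMSO in all wells; timing: 90 min dye loading and 20 min compound exposure, both at room temperature; technique: kinetic FluxOR thallium fluorescence, 10-s 1-Hz baseline, 110-s post-stimulus read; read-out basis: B score of baseline-normalized fluorescence ratio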
KCNK9 block – human KCNK9 channel inhibition | HEK293 KCNK9, FluxOR thallium flux fluorescence; hits give low values | Q9NPC2 | AID 488922 | 310,000 tested, 1.2% active | B-score at 10 µM;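 active = ratio B-score over 3 SD below the library mean, with starting fluorescence within 5 SD of its mean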;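 note: negative B-score means less thallium flux so channel inhibition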
KCNQ1 inh – inhibitors of human KCNQ1 potassium channel. AID 2642. 310,000 tested, 1.3% active. P51787. CHO-K1 KCNQ1, FluxOR thallium flux fluorescence; hits give high values. B-score at 10 µM;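 active = compounds whose thallium flux B-score, printed positive for inhibition, exceeds three library SD while starting fluorescence stays within three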;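 note: channel opened by potassium depolarization with thallium stimulus after 20 min compound exposure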
Starred values were filed as active, the others as inactive. Rows were chosen to be rich in hits. Some 4% of all compounds tested hit in one or more screens of this group.

`O=C(O)c1ccccc1CSc1nc2ccccc2o1` gave PHOSPHO1 inh 75.2*, hERG rescue -6.8, KCNK3 block inactive, KCNQ1 act inactive, KCNK9 block inactive and KCNQ1 inh inactive.
`O=C(NC1CCCc2ccccc21)C(Cc1ccccc1)NS(=O)(=O)c1cccs1` (stereo unspecified) gave PHOSPHO1 inh -14.1, hERG rescue -8.8, KCNK3 block inactive, KCNQ1 act inactive, KCNK9 block inactive and KCNQ1 inh inactive.
For NS(=O)(=O)c1ccc(Nc2ncccc2[N+](=O)[O-])cc1 the results were PHOSPHO1 inh 16.2, hERG rescue 4.6*, KCNK3 block inactive, KCNQ1 act inactive, KCNK9 block inactive and KCNQ1 inh inactive.
Screening CCOC(=O)CC(NC(=O)c1cccs1)c1ccc(OCC)cc1 (stereo unspecified) returned PHOSPHO1 inh 30.5, hERG rescue 8.6*, KCNK3 block inactive, KCNQ1 act inactive, KCNK9 block inactive and KCNQ1 inh inactive.
`Cc1cccc(NC(=S)N/N=C2\CC(C)(C)Oc3ccc(O)cc32)c1` gave PHOSPHO1 inh 1.6, hERG rescue 6.5*, KCNK3 block inactive, KCNQ1 act inactive, KCNK9 block inactive and KCNQ1 inh inactive.
`CCn1c(SCC(=O)Nc2ccccc2)nc2c1c(=O)n(C)c(=O)n2C` gave PHOSPHO1 inh 24.2, hERG rescue -0.7, KCNK3 block inactive, KCNQ1 act inactive, KCNK9 block inactive and KCNQ1 inh inactive.
CCC(CCC(=O)Nc1ccc(S(N)(=O)=O)cc1)C(=O)O (stereo unspecified) was read as PHOSPHO1 inh -12.8, hERG rescue 5.1*, KCNK3 block inactive, KCNQ1 act inactive, KCNK9 block inactive and KCNQ1 inh inactive.
Screening CCN(CC)C(=O)c1cc2sc3ccccc3c2s1 returned PHOSPHO1 inh -6.8, hERG rescue -8.8, KCNK3 block inactive, KCNQ1 act inactive, KCNK9 block -7.53* and KCNQ1 inh inactive.
Screening CCOC(=O)C1CCCN(C(=O)C2CCN(S(=O)(=O)CC)CC2)C1 (stereo unspecified) returned PHOSPHO1 inh 60.1*, hERG rescue -1.4, KCNK3 block inactive, KCNQ1 act inactive, KCNK9 block inactive and KCNQ1 inh inactive.
Screening COc1ccc(C2=NNC(c3cc(Cl)cc4c3OCOC4)C2)c(O)c1 (stereo unspecified) returned PHOSPHO1 inh -5.3, hERG rescue -11.9, KCNQ1 act inactive, KCNK9 block inactive and KCNQ1 inh inactive.
`CC(C)Sc1nc(SCC(=O)O)c2c3c(sc2n1)COC(C)(C)C3` gave PHOSPHO1 inh 83.6*, hERG rescue -2.8, KCNK3 block inactive, KCNQ1 act inactive, KCNK9 block inactive and KCNQ1 inh inactive.
`O=C(NCc1n[nH]c(=S)n1-c1ccc(Br)cc1)c1ccc(S(=O)(=O)N2CCOCC2)cc1` gave PHOSPHO1 inh 76.6*, hERG rescue -7.6, KCNK3 block inactive, KCNQ1 act inactive, KCNK9 block inactive and KCNQ1 inh inactive.
Screening COc1ccccc1-c1ccc(SCc2ccc(F)cc2)nn1 returned PHOSPHO1 inh 32.0, hERG rescue -12.0, KCNK3 block inactive, KCNQ1 act inactive, KCNK9 block inactive and KCNQ1 inh inactive.
Screening O=C(Cn1nnc2ccccc21)c1cccc([N+](=O)[O-])c1 returned PHOSPHO1 inh -7.5, hERG rescue 5.3*, KCNK3 block inactive, KCNQ1 act inactive, KCNK9 block inactive and KCNQ1 inh inactive.
COc1ccc(OC)c(-c2nc(C(=O)NC3CCN(Cc4ccccc4)CC3)cc3c2[nH]c2ccccc23)c1 was read as PHOSPHO1 inh 13.1, hERG rescue -11.3, KCNK3 block inactive, KCNQ1 act inactive, KCNK9 block inactive and KCNQ1 inh inactive.
CN(/C=C/C(=C\C=[N+](C)c1ccccc1)OCCCS(=O)(=O)[O-])c1ccccc1 was read as PHOSPHO1 inh -75.0, hERG rescue -19.1, KCNK3 block inactive, KCNQ1 act inactive, KCNK9 block inactive and KCNQ1 inh 6*.
For Cn1c(SCc2cccc(C#N)c2)nc2ccccc2c1=O the results were hERG rescue -1.8, KCNK3 block inactive, KCNQ1 act inactive, KCNK9 block -7.04* and KCNQ1 inh inactive.
CC1(C)CC(=O)c2c(nn(-c3ccccc3)c2-c2ccncc2)C1 was read as PHOSPHO1 inh 17.5, hERG rescue 7.1*, KCNK3 block inactive, KCNQ1 act inactive, KCNK9 block inactive and KCNQ1 inh inactive.
`Cc1sc2nc(SCC(=O)NCCCO)n(-c3ccccc3)c(=O)c2c1C` gave PHOSPHO1 inh 23.9, hERG rescue -8.0, KCNK3 block inactive, KCNQ1 act inactive, KCNK9 block inactive and KCNQ1 inh inactive.
Screening S=c1nc(-c2ccc(Br)cc2)[nH]c2ccccc12 returned PHOSPHO1 inh 3.8, hERG rescue 31.5*, KCNK3 block inactive, KCNQ1 act 111*, KCNK9 block inactive and KCNQ1 inh inactive.
Screening O=C(Nc1ccc(Cl)cn1)C1C(c2ccccc2)C1(Cl)Cl (stereo unspecified) returned PHOSPHO1 inh -10.1, hERG rescue -3.7, KCNK3 block inactive, KCNQ1 act inactive, KCNK9 block inactive and KCNQ1 inh inactive.
COc1cnn(-c2ccccc2)c(=O)c1SCc1ccc(Cl)cc1Cl was read as PHOSPHO1 inh 54.0, hERG rescue -6.9, KCNK3 block inactive, KCNQ1 act inactive, KCNK9 block inactive and KCNQ1 inh inactive.
CCN(CC(=O)Nc1sc2c(c1C#N)CCCC2)CC(=O)NC1CCS(=O)(=O)C1 (stereo unspecified) was read as PHOSPHO1 inh 6.6, hERG rescue -16.4, KCNK3 block inactive, KCNQ1 act inactive, KCNK9 block inactive and KCNQ1 inh inactive.
Screening Cc1cc(OCc2cc(C(=O)N(C)Cc3nonc3C)no2)cc(C)c1Cl returned PHOSPHO1 inh 11.9, hERG rescue -6.8, KCNK3 block inactive, KCNQ1 act inactive, KCNK9 block inactive and KCNQ1 inh inactive.
CNC(=O)c1ccc(-n2nc(C)cc2-c2ccccc2)cc1 was read as PHOSPHO1 inh 15.3, hERG rescue -5.2, KCNK3 block inactive, KCNQ1 act inactive, KCNK9 block inactive and KCNQ1 inh inactive.
For O=C(Nc1ccc(-c2cn3ccsc3n2)cc1)C1CC1 the results were PHOSPHO1 inh 88.3*, hERG rescue -4.1, KCNK3 block inactive, KCNQ1 act inactive, KCNK9 block inactive and KCNQ1 inh inactive.
`CCOc1ccc(S(=O)(=O)Oc2ccc3ccccc3c2)cc1` gave PHOSPHO1 inh -6.0, hERG rescue -7.5, KCNK3 block inactive, KCNQ1 act inactive, KCNK9 block inactive and KCNQ1 inh 6*.
Screening CC1CCc2c(C(=O)NCCN3CCOCC3)csc2C1 (stereo unspecified) returned PHOSPHO1 inh 4.4, hERG rescue -0.7, KCNK3 block inactive, KCNQ1 act inactive, KCNK9 block inactive and KCNQ1 inh inactive.
Screening CC(C)c1cc(=O)n2[nH]c(SCc3ccccc3)nc2n1 returned PHOSPHO1 inh 62.7*, hERG rescue -3.8, KCNK3 block inactive, KCNQ1 act inactive, KCNK9 block inactive and KCNQ1 inh inactive.

Screening data from PubChem.
